Results published in ChEMBL document CHEMBL5058577, “EUbOPEN Chemogenomics Library 2 (Multiplex)” (2022).

System: HEK-293T
Test: Multiplex assay against HEK293T
Format: toxicity, cell-based
Conditions: human
Summary of the method: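 On a CQ1 microscope at 37°C and 5% CO2, live cells were imaged after compound addition. They had been stained at seeding with Hoechst33342, BioTracker Green Microtubule Cytoskeleton Dye, MitoTracker Red and Annexin V Alexa Fluor 680. CellPathfinder machine-learning gating assigned cells to Hoechst high-intensity objects or normal cells, normal cells to healthy, pyknosed or fragmented nuclei, and pyknosed cells to mitotic or apoptotic. Tubulin, mitochondrial-mass and membrane-permeability phenotypes are per cents of healthy-nucleus cells.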

[1] = 12 h, 1 µM, compound concentration 1 uM, replicate 1
[2] = 12 h, 1 µM, compound concentration 1 uM, replicate 2
[3] = 12 h, 10 µM, compound concentration 10 uM, replicate 1
[4] = 12 h, 10 µM, compound concentration 10 uM, replicate 2
[5] = 24 h, 1 µM, compound concentration 1 uM, replicate 1
[6] = 24 h, 1 µM, compound concentration 1 uM, replicate 2
[7] = 24 h, 10 µM, compound concentration 10 uM, replicate 1
[8] = 24 h, 10 µM, compound concentration 10 uM, replicate 2
[9] = 48 h, 1 µM, compound concentration 1 uM, replicate 1
[10] = 48 h, 1 µM, compound concentration 1 uM, replicate 2
[11] = 48 h, 10 µM, compound concentration 10 uM, replicate 1
[12] = 48 h, 10 µM, compound concentration 10 uM, replicate 2

In the case of `Cc1cnc(-c2cc(N3CCN(C(=O)CCS(C)(=O)=O)CC3)ncc2Cl)c(C)c1`, the “Population Apoptotic (%)” value [1] is reported as 29%, the “Population Fragmented Nuclei (%)” value [1] is reported as 6% and the “Population Healthy Nuclei (%)” value [1] is reported as 76%. The “Population Hoechst High Intensity Objects (%)” value [1] was 4%, the “Population Membrane Permeable-Phenotype (%)” value [1] was 0% and the “Population Mitochondria Different-Phenotype (%)” value [1] was 50%. For the same compound, the “Population Mitotic Cells (%)” value [1] was 70%, the “Population Normal (%)” value [1] was 95% and the “Population Pyknosed Nuclei (%)” value [1] was 16%. For the same compound, the “Population Tubulin-Different-Phenotype (%)” value [1] was 33%, the “Total Cell Count” value [1] was 276 and the “Population Apoptotic (%)” value [2] was 42%. For the same compound, the “Population Healthy Nuclei (%)” value [2] was 75%, the “Population Hoechst High Intensity Objects (%)” value [2] was 9% and the “Population Mitochondria Different-Phenotype (%)” value [2] was 69%. The “Population Mitotic Cells (%)” value [2] was 57%, the “Population Normal (%)” value [2] was 90% and the “Population Pyknosed Nuclei (%)” value [2] was 17%. The “Population Tubulin-Different-Phenotype (%)” value [2] was 24%, the “Total Cell Count” value [2] was 294 and the “Population Apoptotic (%)” value [3] was 42%. The “Population Fragmented Nuclei (%)” value [3] was 7%, the “Population Healthy Nuclei (%)” value [3] was 82% and the “Population Hoechst High Intensity Objects (%)” value [3] was 10%. For the same compound, the “Population Membrane Permeable-Phenotype (%)” value [3] was 0%, the “Population Mitochondria Different-Phenotype (%)” value [3] was 47% and the “Population Mitotic Cells (%)” value [3] was 57%. The “Population Normal (%)” value [3] was 89%, the “Population Pyknosed Nuclei (%)” value [3] was 10% and the “Population Tubulin-Different-Phenotype (%)” value [3] was 40%. The “Total Cell Count” value [3] was 409, the “Population Apoptotic (%)” value [4] was 45% and the “Population Healthy Nuclei (%)” value [4] was 75%. The “Population Hoechst High Intensity Objects (%)” value [4] was 7%, the “Population Mitochondria Different-Phenotype (%)” value [4] was 70% and the “Population Mitotic Cells (%)” value [4] was 54%. The “Population Normal (%)” value [4] was 92%, the “Population Pyknosed Nuclei (%)” value [4] was 17% and the “Population Tubulin-Different-Phenotype (%)” value [4] was 39%. The “Total Cell Count” value [4] was 288, the “Population Apoptotic (%)” value [5] was 36% and the “Population Fragmented Nuclei (%)” value [5] was 8%. For the same compound, the “Population Healthy Nuclei (%)” value [5] was 78%, the “Population Hoechst High Intensity Objects (%)” value [5] was 2% and the “Population Membrane Permeable-Phenotype (%)” value [5] was 1%. The “Population Mitochondria Different-Phenotype (%)” value [5] was 30%, the “Population Mitotic Cells (%)” value [5] was 63% and the “Population Normal (%)” value [5] was 97%. The “Population Pyknosed Nuclei (%)” value [5] was 12%, the “Population Tubulin-Different-Phenotype (%)” value [5] was 21% and the “Total Cell Count” value [5] was 368. For the same compound, the “Population Apoptotic (%)” value [6] was 40%, the “Population Fragmented Nuclei (%)” value [6] was 7% and the “Population Healthy Nuclei (%)” value [6] was 83%. The “Population Hoechst High Intensity Objects (%)” value [6] was 6%, the “Population Membrane Permeable-Phenotype (%)” value [6] was 0% and the “Population Mitochondria Different-Phenotype (%)” value [6] was 36%. The “Population Mitotic Cells (%)” value [6] was 60%, the “Population Normal (%)” value [6] was 93% and the “Population Pyknosed Nuclei (%)” value [6] was 9%. The “Population Tubulin-Different-Phenotype (%)” value [6] was 13%, the “Total Cell Count” value [6] was 413 and the “Population Apoptotic (%)” value [7] was 33%. The “Population Fragmented Nuclei (%)” value [7] was 15%, the “Population Healthy Nuclei (%)” value [7] was 76% and the “Population Hoechst High Intensity Objects (%)” value [7] was 5%. For the same compound, the “Population Membrane Permeable-Phenotype (%)” value [7] was 0%, the “Population Mitochondria Different-Phenotype (%)” value [7] was 29% and the “Population Mitotic Cells (%)” value [7] was 66%. For the same compound, the “Population Normal (%)” value [7] was 94%, the “Population Pyknosed Nuclei (%)” value [7] was 8% and the “Population Tubulin-Different-Phenotype (%)” value [7] was 31%. The “Total Cell Count” value [7] was 550, the “Population Apoptotic (%)” value [8] was 51% and the “Population Fragmented Nuclei (%)” value [8] was 7%. The “Population Healthy Nuclei (%)” value [8] was 80%, the “Population Mitochondria Different-Phenotype (%)” value [8] was 47% and the “Population Mitotic Cells (%)” value [8] was 48%. The “Population Pyknosed Nuclei (%)” value [8] was 12%, the “Population Tubulin-Different-Phenotype (%)” value [8] was 22% and the “Total Cell Count” value [8] was 392. For the same compound, the “Population Apoptotic (%)” value [9] was 27%, the “Population Fragmented Nuclei (%)” value [9] was 17% and the “Population Healthy Nuclei (%)” value [9] was 76%. For the same compound, the “Population Hoechst High Intensity Objects (%)” value [9] was 1%, the “Population Membrane Permeable-Phenotype (%)” value [9] was 1% and the “Population Mitochondria Different-Phenotype (%)” value [9] was 17%. For the same compound, the “Population Mitotic Cells (%)” value [9] was 72%, the “Population Normal (%)” value [9] was 98% and the “Population Pyknosed Nuclei (%)” value [9] was 6%. The “Population Tubulin-Different-Phenotype (%)” value [9] was 10%, the “Total Cell Count” value [9] was 718 and the “Population Apoptotic (%)” value [10] was 34%. The “Population Fragmented Nuclei (%)” value [10] was 14%, the “Population Healthy Nuclei (%)” value [10] was 78% and the “Population Hoechst High Intensity Objects (%)” value [10] was 2%. The “Population Membrane Permeable-Phenotype (%)” value [10] was 0%, the “Population Mitochondria Different-Phenotype (%)” value [10] was 22% and the “Population Mitotic Cells (%)” value [10] was 65%. The “Population Normal (%)” value [10] was 97%, the “Population Tubulin-Different-Phenotype (%)” value [10] was 6% and the “Total Cell Count” value [10] was 595. For the same compound, the “Population Apoptotic (%)” value [11] was 25%, the “Population Fragmented Nuclei (%)” value [11] was 14% and the “Population Healthy Nuclei (%)” value [11] was 78%. The “Population Hoechst High Intensity Objects (%)” value [11] was 4%, the “Population Membrane Permeable-Phenotype (%)” value [11] was 0% and the “Population Mitochondria Different-Phenotype (%)” value [11] was 23%. For the same compound, the “Population Mitotic Cells (%)” value [11] was 74%, the “Population Normal (%)” value [11] was 95% and the “Population Pyknosed Nuclei (%)” value [11] was 7%. The “Population Tubulin-Different-Phenotype (%)” value [11] was 17%, the “Total Cell Count” value [11] was 753 and the “Population Apoptotic (%)” value [12] was 36%. For the same compound, the “Population Healthy Nuclei (%)” value [12] was 77%, the “Population Hoechst High Intensity Objects (%)” value [12] was 3% and the “Population Mitochondria Different-Phenotype (%)” value [12] was 32%. The “Population Mitotic Cells (%)” value [12] was 63%, the “Population Normal (%)” value [12] was 96% and the “Population Pyknosed Nuclei (%)” value [12] was 8%. The “Population Tubulin-Different-Phenotype (%)” value [12] was 15% and the “Total Cell Count” value [12] was 576.
